According to ChEMBL document CHEMBL4689842, “EUbOPEN Chemogenomics Library wave 1” (2021):
“And” between values parts separate entries of the source, which are not always exact repeats. Identical values can stand only once.

Test system: HEK-293T
Test: Multiplex assay against HEK293T
Type: toxicity, cell-based
Details: human
In short: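 Four dyes were applied at seeding to live cells: Hoechst33342, BioTracker Green Microtubule Cytoskeleton Dye, MitoTracker Red and Annexin V Alexa Fluor 680. Imaging after compound addition used a CQ1 microscope at 37°C and 5% CO2. CellPathfinder machine-learning gating then sorted cells into Hoechst high-intensity objects or normal cells, normal cells into healthy, pyknosed or fragmented nuclei, and pyknosed cells into mitotic or apoptotic, with tubulin, mitochondrial-mass and membrane-permeability phenotypes given as per cents of healthy-nucleus cells.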

[1] = 12 h, 1 µM, compound concentration 1 uM, replicate 1
[2] = 12 h, 1 µM, compound concentration 1 uM, replicate 2
[3] = 12 h, 10 µM, compound concentration 10 uM, replicate 1
[4] = 12 h, 10 µM, compound concentration 10 uM, replicate 2
[5] = 24 h, 1 µM, compound concentration 1 uM, replicate 1
[6] = 24 h, 1 µM, compound concentration 1 uM, replicate 2
[7] = 24 h, 10 µM, compound concentration 10 uM, replicate 1
[8] = 24 h, 10 µM, compound concentration 10 uM, replicate 2

## CCC1=C[C@@H]2C[N@](C1)Cc1c([nH]c3ccccc13)[C@@](C(=O)OC)(c1cc3c(cc1OC)N(C)[C@H]1[C@@](O)(C(=O)OC)[C@H](OC(C)=O)[C@]4(CC)C=CCN5CC[C@]31[C@@H]54)C2.O=C(O)C(O)C(O)C(=O)O.O=C(O)C(O)C(O)C(=O)O [VINORELBINE TARTRATE]
[1]
  Population Apoptotic (%): 25% and 14%
  Population Fragmented Nuclei (%): 25% and 16%
  Population Healthy Nuclei (%): 32% and 48%
  Population Hoechst High Intensity Objects (%): 18% and 15%
  Population Mitochondria Different-Phenotype (%): 18% and 9%
  Population Mitotic Cells (%): 75% and 85%
  Population Normal (%): 81% and 84%
  Population Pyknosed Nuclei (%): 41% and 35%
  Total Cell Count: 502 and 565
[2]
  Population Apoptotic (%): 17% and 8%
  Population Fragmented Nuclei (%): 3% and 4%
  Population Healthy Nuclei (%): 57% and 63%
  Population Hoechst High Intensity Objects (%): 4% and 3%
  Population Membrane Permeable-Phenotype (%): 12% and 0%
  Population Mitochondria Different-Phenotype (%): 27% and 14%
  Population Mitotic Cells (%): 83% and 91%
  Population Normal (%): 95% and 96%
  Population Pyknosed Nuclei (%): 38% and 31%
  Total Cell Count: 945 and 1247
[3]
  Population Apoptotic (%): 31% and 19%
  Population Fragmented Nuclei (%): 29% and 13%
  Population Healthy Nuclei (%): 22% and 49%
  Population Hoechst High Intensity Objects (%): 19% and 15%
  Population Mitochondria Different-Phenotype (%): 13% and 9%
  Population Mitotic Cells (%): 68% and 80%
  Population Normal (%): 80% and 84%
  Population Pyknosed Nuclei (%): 48% and 37%
  Total Cell Count: 499 and 592
[4]
  Population Apoptotic (%): 13% and 7%
  Population Fragmented Nuclei (%): 3%
  Population Healthy Nuclei (%): 54% and 62%
  Population Hoechst High Intensity Objects (%): 2%
  Population Membrane Permeable-Phenotype (%): 10% and 0%
  Population Mitochondria Different-Phenotype (%): 22% and 16%
  Population Mitotic Cells (%): 86% and 92%
  Population Normal (%): 97%
  Population Pyknosed Nuclei (%): 41% and 33%
  Total Cell Count: 964 and 1090
[5]
  Population Apoptotic (%): 13% and 28%
  Population Fragmented Nuclei (%): 15% and 27%
  Population Healthy Nuclei (%): 47% and 33%
  Population Hoechst High Intensity Objects (%): 12% and 20%
  Population Membrane Permeable-Phenotype (%): 0% and 13%
  Population Mitotic Cells (%): 86% and 71%
  Population Normal (%): 87% and 79%
  Population Pyknosed Nuclei (%): 36% and 38%
  Total Cell Count: 530 and 459
[6]
  Population Apoptotic (%): 14% and 8%
  Population Fragmented Nuclei (%): 7% and 9%
  Population Healthy Nuclei (%): 36% and 69%
  Population Hoechst High Intensity Objects (%): 6% and 3%
  Population Membrane Permeable-Phenotype (%): 8%
  Population Mitochondria Different-Phenotype (%): 28%
  Population Mitotic Cells (%): 85% and 91%
  Population Normal (%): 93% and 96%
  Population Pyknosed Nuclei (%): 55% and 21%
  Total Cell Count: 914 and 1303
[7]
  Population Apoptotic (%): 20% and 38%
  Population Fragmented Nuclei (%): 16% and 29%
  Population Healthy Nuclei (%): 45% and 26%
  Population Hoechst High Intensity Objects (%): 9% and 20%
  Population Mitochondria Different-Phenotype (%): 10% and 13%
  Population Mitotic Cells (%): 79% and 61%
  Population Normal (%): 90% and 79%
  Population Pyknosed Nuclei (%): 37% and 44%
  Total Cell Count: 529 and 482
[8]
  Population Apoptotic (%): 11% and 5%
  Population Fragmented Nuclei (%): 3% and 6%
  Population Healthy Nuclei (%): 37% and 72%
  Population Hoechst High Intensity Objects (%): 3% and 2%
  Population Membrane Permeable-Phenotype (%): 9% and 0%
  Population Mitotic Cells (%): 88% and 94%
  Population Normal (%): 96% and 97%
  Population Pyknosed Nuclei (%): 58% and 21%
  Total Cell Count: 920 and 1144
